Results as given in ChEMBL document CHEMBL4257549, “Design, synthesis and biological evaluation of benzimidazole-rhodanine conjugates as potent topoisomerase II inhibitors” (Medchemcomm, 2018).
Activity calls are given as the source filed them. The rule behind the calls is not given here.

Experiments:
HeLa = assay: Cytotoxicity against human HeLa cells after 48 hrs by MTT assay; type: functional, cell-based
Method in brief: (§1)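 Cells seeded at 5000 per well, left overnight, then exposed to compound at 0–50 μM for 48 h. MTT (20 μL of 2.5 mg mL−1) added for a further 4 h at 37 °C, formazan dissolved in DMSO, absorbance read at 570 nm. Quadruplicate wells, N > 2 determinations, mean IC50 taken as the concentration reducing cell number to 50%.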

HL-60 = assay: Cytotoxicity against human HL60 cells after 48 hrs by MTT assay; type: functional, cell-based; conditions: HL-60, 48 h; method in brief: as §1
MDA-MB-231 = assay: Cytotoxicity against human MDA-MB-231 cells after 48 hrs by MTT assay; type: functional, cell-based; conditions: MDA-MB-231, 48 h; method in brief: as §1
Raji = assay: Cytotoxicity against human Raji cells after 48 hrs by MTT assay; type: functional, cell-based; method in brief: as §1
PC-3 = assay: Cytotoxicity against human PC3 cells after 48 hrs by MTT assay; type: functional, cell-based; conditions: PC-3, 48 h; method in brief: as §1
A549 = assay: Cytotoxicity against human A549 cells after 48 hrs by MTT assay; type: functional, cell-based; conditions: A549, 48 h; method in brief: as §1
Homo sapiens [1] = species: Homo sapiens; assay: Inhibition of human topoisomerase 2-mediated pBR322 DNA relaxation at 20 uM after 30 mins by agarose gel electrophoresis
[2] = target: T1, DNA topoisomerase 1 (Homo sapiens) (UniProt P11387); assay: Inhibition of topoisomerase 1 (unknown origin)-mediated pBR322 DNA relaxation at 50 uM after 30 mins by agarose gel electrophoresis
T1 sequence (whole entry): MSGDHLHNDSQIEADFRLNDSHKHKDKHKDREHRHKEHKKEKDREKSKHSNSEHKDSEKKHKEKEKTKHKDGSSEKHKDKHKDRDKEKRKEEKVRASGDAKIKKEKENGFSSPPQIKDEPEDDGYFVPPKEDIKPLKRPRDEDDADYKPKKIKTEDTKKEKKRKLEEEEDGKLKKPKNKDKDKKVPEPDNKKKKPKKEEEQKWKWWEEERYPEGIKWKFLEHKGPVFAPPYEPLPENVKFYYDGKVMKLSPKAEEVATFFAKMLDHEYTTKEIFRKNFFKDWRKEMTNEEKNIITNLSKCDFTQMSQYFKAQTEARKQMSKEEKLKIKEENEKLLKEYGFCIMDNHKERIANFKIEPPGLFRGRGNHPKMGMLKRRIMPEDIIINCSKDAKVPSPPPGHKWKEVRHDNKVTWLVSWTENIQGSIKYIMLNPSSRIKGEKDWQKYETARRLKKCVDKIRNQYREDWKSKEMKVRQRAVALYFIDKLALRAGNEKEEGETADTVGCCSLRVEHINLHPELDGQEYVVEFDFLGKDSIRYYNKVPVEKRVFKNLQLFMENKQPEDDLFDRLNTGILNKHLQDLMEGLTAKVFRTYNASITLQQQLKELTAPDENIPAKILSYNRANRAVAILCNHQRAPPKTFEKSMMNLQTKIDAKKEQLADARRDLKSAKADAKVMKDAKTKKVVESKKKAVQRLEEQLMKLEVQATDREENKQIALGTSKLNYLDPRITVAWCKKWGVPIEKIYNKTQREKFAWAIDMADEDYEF
Method in brief: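 Topo I relaxation of pBR322 with compound at 30 min, 37 °C, camptothecin positive control. Stopped with SDS/bromophenol blue/glycerol dye, run on 1% agarose in TAE for 1.5 h, Ged Red stained, UV visualized.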

Homo sapiens [3] = species: Homo sapiens; assay: Inhibition of human topoisomerase 2-mediated pBR322 DNA relaxation at 50 uM after 30 mins by agarose gel electrophoresis
Method in brief: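 Relaxation of 200 ng supercoiled pBR322 by 1 U Topo II (TopoGEN) in 20 μL buffer: 50 mM Tris-HCl pH 8.0, 150 mM NaCl, 10 mM MgCl2, 2 mM ATP, 0.5 mM DTT, 30 μg/mL BSA. Incubated 30 min at 37 °C, stopped with sarcosyl/glycerol dye. Products run on 1% agarose in TAE (1.5 h, 75 V), Ged Red stained, UV imaged; etoposide positive control.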

| Structure (SMILES) | IC50 (HeLa) [µM] | IC50 (HL-60) [µM] | IC50 (MDA-MB-231) [µM] | IC50 (Raji) [µM] | IC50 (PC-3) [µM] | IC50 (A549) [µM] | inhibition (Homo sapiens [1]) | inhibition [2] | inhibition (Homo sapiens [3]) |
| --- | --- | --- | --- | --- | --- | --- | --- | --- | --- |
| Cc1ccc(Cn2c(/C=C3\SC(=S)N(CCC(=O)O)C3=O)nc3ccccc32)cc1 | 11.2 | 4.14 | 3.79 | 6.68 | 9.31 | 8.74 | inactive | inactive |  |
| O=C(O)CN1C(=O)/C(=C/c2nc3ccccc3n2Cc2ccc(F)cc2)SC1=S | 13.9 | 1.42 | 2.62 | 1.77 | 4.86 | 3.57 | Active | inactive |  |
| O=C(O)CN1C(=O)/C(=C/c2nc3ccccc3n2Cc2ccc(Br)cc2)SC1=S | 12.9 | 0.87 | 8.72 | 1.19 | 8.49 | 9.12 | Active | inactive |  |
| O=C(O)CN1C(=O)/C(=C/c2nc3ccccc3n2Cc2ccc(F)cc2F)SC1=S | 26.1 | 6.52 | 11.5 | 8.96 | 21.7 | 12.8 | inactive | inactive | Active |
| Cc1ccc(C(=O)Cn2c(/C=C3\SC(=S)N(CC(=O)O)C3=O)nc3ccccc32)cc1 | 27.4 | 15.9 | 16.9 | 12.3 | 8.75 | 9.46 | Active | inactive |  |
| O=C(O)CN1C(=O)/C(=C/c2nc3ccccc3n2Cc2ccc(C(F)(F)F)cc2)SC1=S | 21.4 | 3.56 | 12.5 | 18.8 | 22.9 | 25.3 | Active | inactive |  |
| O=C(O)CN1C(=O)/C(=C/c2nc3cc(F)ccc3n2Cc2ccccc2F)SC1=S | > 50 | > 50 | 22.4 | 20.4 | > 50 | 32.6 | inactive | inactive | Active |
| O=C(O)CN1C(=O)/C(=C/c2nc3ccccc3n2Cc2ccccc2)SC1=S | 22.7 | 0.96 | 1.82 | 3.86 | 10.8 | 8.76 | Active | inactive | Active |
| O=C1NC(=S)S/C1=C\c1nc2ccccc2n1Cc1ccccc1F | 36.1 | 8.42 | 21.3 | 25.5 | > 50 | > 50 | Active | inactive |  |
| N#Cc1ccc(Cn2c(/C=C3\SC(=S)N(CC(=O)O)C3=O)nc3ccccc32)cc1 | 16.3 | 7.64 | 11.2 | 9.78 | 14.4 | 26.6 | inactive | inactive |  |
| O=C(O)CN1C(=O)/C(=C/c2nc3ccccc3n2Cc2cccc(F)c2)SC1=S | > 50 | 7.21 | 22.5 | 13.3 | 35.7 | 23.2 | inactive | inactive |  |
| O=C(O)CN1C(=O)/C(=C/c2nc3ccccc3n2Cc2ccc(Cl)cc2)SC1=S | 8.72 | 2.65 | 5.58 | 11.4 | 9.67 | 17.5 | Active | inactive |  |
